{"source": "ChEMBL document CHEMBL3085708", "about": "“Identification and profiling of 3,5-dimethyl-isoxazole-4-carboxylic acid [2-methyl-4-((2S,3'S)-2-methyl-[1,3']bipyrrolidinyl-1'-yl)phenyl] amide as histamine H(3) receptor antagonist for the treatment of depression” (Bioorg Med Chem Lett, 2013)", "key": {"[1]": {"assay": "AUC (0 to infinity) in Sprague-Dawley rat brain at 2 mg/kg, iv", "format": "ADME, organism-based", "set-up": "time infinity, dose 2 mg/kg, route intravenous", "how_it_was_run": "(§1)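 Single-dose PK; male OF1 mice and male Sprague-Dawley rats, 2 mg/kg iv and 10 mg/kg po. Mouse vehicles: iv 50% 1-methyl-2-pyrrolidinone in saline (1.0 mg/mL); po 5% DMSO/0.5% MC/0.2% Tween80 (1.0 mg/mL). Rat vehicles: iv saline (0.5 mg/mL); po 0.5% MC/0.2% Tween80 (1.0 mg/mL). Plasma and brain exposure read as AUC0-∞ and t1/2.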"}, "[2]": {"target": "T1, Voltage-gated inwardly rectifying potassium channel KCNH2 (Canis lupus familiaris, UniProt Q9TSZ3)", "T1 sequence (Q9TSZ3 whole entry)": "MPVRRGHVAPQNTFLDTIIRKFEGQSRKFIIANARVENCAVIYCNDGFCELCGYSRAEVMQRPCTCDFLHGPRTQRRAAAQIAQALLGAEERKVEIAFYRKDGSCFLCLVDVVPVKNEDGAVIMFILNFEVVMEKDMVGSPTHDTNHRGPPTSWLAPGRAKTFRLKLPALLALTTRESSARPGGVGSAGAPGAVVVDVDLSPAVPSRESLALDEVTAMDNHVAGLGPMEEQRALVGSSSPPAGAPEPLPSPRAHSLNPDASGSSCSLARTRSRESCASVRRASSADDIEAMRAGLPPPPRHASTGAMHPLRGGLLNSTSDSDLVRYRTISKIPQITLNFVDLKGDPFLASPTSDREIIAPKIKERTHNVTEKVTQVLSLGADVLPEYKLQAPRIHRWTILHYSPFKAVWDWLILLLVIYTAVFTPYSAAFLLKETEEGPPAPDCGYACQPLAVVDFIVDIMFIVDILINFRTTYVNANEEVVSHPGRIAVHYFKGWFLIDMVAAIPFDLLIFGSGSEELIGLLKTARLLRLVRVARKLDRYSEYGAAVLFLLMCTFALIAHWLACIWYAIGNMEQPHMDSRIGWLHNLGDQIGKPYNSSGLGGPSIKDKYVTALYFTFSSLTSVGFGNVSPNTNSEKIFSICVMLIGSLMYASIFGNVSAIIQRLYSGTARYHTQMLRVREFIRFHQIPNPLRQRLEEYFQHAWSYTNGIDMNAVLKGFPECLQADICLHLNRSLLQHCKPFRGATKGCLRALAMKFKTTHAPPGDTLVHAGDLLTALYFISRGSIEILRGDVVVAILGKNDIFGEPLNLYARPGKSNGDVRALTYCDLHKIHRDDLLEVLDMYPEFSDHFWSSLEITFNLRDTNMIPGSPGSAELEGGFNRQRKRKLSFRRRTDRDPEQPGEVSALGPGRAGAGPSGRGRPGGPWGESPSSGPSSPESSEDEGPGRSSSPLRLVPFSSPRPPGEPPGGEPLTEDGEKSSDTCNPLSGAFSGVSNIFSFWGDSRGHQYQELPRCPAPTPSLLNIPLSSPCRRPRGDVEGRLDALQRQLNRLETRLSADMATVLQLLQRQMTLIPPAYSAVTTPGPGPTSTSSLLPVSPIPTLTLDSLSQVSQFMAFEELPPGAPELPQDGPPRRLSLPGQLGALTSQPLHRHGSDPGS", "assay": "Inhibition of canine ERG current transfected in CHO cells by patch clamp assay", "format": "cell-based", "how_it_was_run": "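Whole-cell patch clamp on CHO cells stably transfected with the canine ERG gene; cERG current IC50 from n = 4.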"}, "[3]": {"assay": "Drug metabolism in guinea pig liver microsomes", "format": "ADME, Cavia porcellus, Microsome", "details": "read-out: Drug metabolism"}, "[4]": {"assay": "Volume of distribution in OF1 mouse at 2 mg/kg, iv", "format": "ADME, organism-based", "set-up": "dose 2 mg/kg, route intravenous", "details": "in vivo", "how_it_was_run": "(§2)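 Male OF1 mice given 2 mg/kg iv (50% 1-methyl-2-pyrrolidinone in saline, 1.0 mg/mL) and 10 mg/kg po (5% DMSO/0.5% MC/0.2% Tween80, 1.0 mg/mL); plasma and brain exposure measured; B/P ratio from iv AUC.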"}, "[5]": {"system": "Hepatocyte", "assay": "Intrinsic clearance in human hepatocytes measured per 10^6 cells", "format": "ADME, cell-based", "how_it_was_run": "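Intrinsic clearance in human hepatocytes, expressed as mL h−1 per 10^6 hepatocytes, n = 4.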"}, "[6]": {"target": "Voltage-gated inwardly rectifying potassium channel KCNH2 (Homo sapiens, UniProt Q12809)", "sequence (Q12809 whole entry)": "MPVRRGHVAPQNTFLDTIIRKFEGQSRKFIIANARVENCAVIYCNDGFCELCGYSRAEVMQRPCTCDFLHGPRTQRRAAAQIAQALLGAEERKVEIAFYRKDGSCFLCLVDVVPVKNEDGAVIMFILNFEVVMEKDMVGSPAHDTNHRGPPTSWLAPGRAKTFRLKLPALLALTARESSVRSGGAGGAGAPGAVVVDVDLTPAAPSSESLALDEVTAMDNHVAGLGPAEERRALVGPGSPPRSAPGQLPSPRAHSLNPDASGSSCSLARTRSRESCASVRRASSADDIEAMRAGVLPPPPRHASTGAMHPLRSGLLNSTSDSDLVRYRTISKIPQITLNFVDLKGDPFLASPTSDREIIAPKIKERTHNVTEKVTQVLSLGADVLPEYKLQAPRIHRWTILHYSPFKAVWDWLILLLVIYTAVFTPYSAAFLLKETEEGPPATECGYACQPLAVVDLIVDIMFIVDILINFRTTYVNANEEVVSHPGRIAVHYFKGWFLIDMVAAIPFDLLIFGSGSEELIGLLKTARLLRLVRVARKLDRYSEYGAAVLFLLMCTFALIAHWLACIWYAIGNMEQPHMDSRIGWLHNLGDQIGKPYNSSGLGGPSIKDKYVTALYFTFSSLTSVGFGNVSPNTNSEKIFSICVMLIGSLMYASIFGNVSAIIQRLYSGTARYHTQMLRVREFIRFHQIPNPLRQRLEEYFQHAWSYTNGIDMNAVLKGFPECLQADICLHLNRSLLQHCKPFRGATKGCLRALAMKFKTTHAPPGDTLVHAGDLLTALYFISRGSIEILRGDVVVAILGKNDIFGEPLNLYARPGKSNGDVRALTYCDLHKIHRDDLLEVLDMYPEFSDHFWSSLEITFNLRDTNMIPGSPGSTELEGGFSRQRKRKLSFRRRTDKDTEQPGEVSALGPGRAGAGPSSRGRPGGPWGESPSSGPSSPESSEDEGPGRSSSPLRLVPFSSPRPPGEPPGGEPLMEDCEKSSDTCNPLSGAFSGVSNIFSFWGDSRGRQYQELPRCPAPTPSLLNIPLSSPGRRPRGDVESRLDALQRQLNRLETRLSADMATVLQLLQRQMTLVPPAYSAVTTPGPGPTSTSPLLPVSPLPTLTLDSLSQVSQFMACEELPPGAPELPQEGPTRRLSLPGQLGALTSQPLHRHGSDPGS", "assay": "Inhibition of human ERG current transfected in CHO cells by patch clamp assay", "format": "cell-based", "how_it_was_run": "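Whole-cell patch clamp on CHO cells, hERG current; IC50 from n = 4.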"}, "[7]": {"assay": "Drug metabolism in rat plasma at 100 ng/ml after 4 hrs", "format": "ADME, cell-free", "details": "read-out: Drug metabolism", "how_it_was_run": "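Compound spiked into blank plasma of human, mouse, rat, rabbit, macaque and dog at 100 ng/ml, then incubated in a 37 °C water bath for up to 4 h; percent metabolized reported.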"}, "[8]": {"assay": "Cmax in Sprague-Dawley rat brain at 10 mg/kg, po", "format": "ADME, organism-based", "set-up": "dose 10 mg/kg, route oral", "how_it_was_run": "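Oral PK at 10 mg/kg po in male OF1 mice (vehicle 5% DMSO/0.5% MC/0.2% Tween80, 1.0 mg/mL) and male Sprague-Dawley rats (vehicle 0.5% MC/0.2% Tween80, 1.0 mg/mL). Cmax and tmax taken from plasma and brain concentration–time profiles.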"}, "[9]": {"assay": "Elimination half life in OF1 mouse plasma at 10 mg/kg, po", "format": "ADME, organism-based", "set-up": "dose 10 mg/kg, route oral", "details": "read-out: beta t1/2 (converted)", "how_it_was_run": "as §1"}, "[10]": {"assay": "Tmax in Sprague-Dawley rat plasma at 10 mg/kg, po", "format": "ADME, organism-based", "set-up": "dose 10 mg/kg, route oral", "how_it_was_run": "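Male Sprague-Dawley rats dosed 2 mg/kg iv in saline (0.5 mg/mL) and 10 mg/kg po in 0.5% MC/0.2% Tween80 (1.0 mg/mL); plasma and brain concentrations followed.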"}, "[11]": {"assay": "Toxicity in guinea pig heart assessed as decrease in ventricular contraction at 30 uM relative to control", "format": "tissue-based, Cavia porcellus, Cardiac ventricle"}, "[12]": {"assay": "Toxicity in po dosed mouse", "details": "in vivo"}, "[13]": {"target": "Cytochrome P450 3A4 (Homo sapiens, UniProt P08684)", "sequence (P08684 whole entry)": "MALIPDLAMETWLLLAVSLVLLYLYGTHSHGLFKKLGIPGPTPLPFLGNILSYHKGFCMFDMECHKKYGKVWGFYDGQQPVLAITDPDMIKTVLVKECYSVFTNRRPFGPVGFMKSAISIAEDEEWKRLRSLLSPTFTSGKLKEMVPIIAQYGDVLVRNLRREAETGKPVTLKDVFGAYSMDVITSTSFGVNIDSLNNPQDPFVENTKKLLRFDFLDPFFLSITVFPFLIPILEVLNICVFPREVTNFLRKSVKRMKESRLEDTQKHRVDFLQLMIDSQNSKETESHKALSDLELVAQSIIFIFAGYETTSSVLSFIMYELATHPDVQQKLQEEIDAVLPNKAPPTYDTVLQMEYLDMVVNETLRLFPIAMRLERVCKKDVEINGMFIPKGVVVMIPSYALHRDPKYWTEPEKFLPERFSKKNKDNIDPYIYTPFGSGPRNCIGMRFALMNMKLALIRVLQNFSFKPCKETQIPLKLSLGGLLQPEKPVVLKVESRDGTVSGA", "assay": "Inhibition of CYP3A4 (unknown origin) after 4 hrs", "format": "ADME"}, "[14]": {"assay": "Drug metabolism in rat liver microsomes", "format": "ADME", "details": "read-out: Drug metabolism"}, "[15]": {"system": "Heart", "assay": "Toxicity in guinea pig heart assessed as effect on coronary pressure at 0.1 to 30 uM", "format": "tissue-based, Cavia porcellus"}, "[16]": {"assay": "Drug metabolism in macaque liver microsomes", "format": "ADME, Microsome", "details": "macaca, read-out: Drug metabolism"}, "[17]": {"system": "Mus musculus", "assay": "Toxicity in mouse assessed as effect on motility at 30 mg/kg, po", "format": "organism-based", "set-up": "dose 30 mg/kg, route oral", "details": "in vivo", "how_it_was_run": "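Acute oral group toxicity in mice: behavioural side effects scored (social interaction, motility, preconvulsant signs, convulsions, tremor) after single po doses of 30 and 100 mg/kg.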"}, "[18]": {"assay": "Elimination half life in Sprague-Dawley rat brain at 10 mg/kg, po", "format": "ADME, organism-based", "set-up": "dose 10 mg/kg, route oral", "details": "read-out: beta t1/2 (converted)", "how_it_was_run": "as §1"}, "[19]": {"assay": "AUC (0 to infinity) in OF1 mouse brain at 10 mg/kg, po", "format": "ADME, organism-based", "set-up": "time infinity, dose 10 mg/kg, route oral", "how_it_was_run": "as §1"}, "[20]": {"target": "Cytochrome P450 2C19 (Homo sapiens, UniProt P33261)", "sequence (P33261 whole entry)": "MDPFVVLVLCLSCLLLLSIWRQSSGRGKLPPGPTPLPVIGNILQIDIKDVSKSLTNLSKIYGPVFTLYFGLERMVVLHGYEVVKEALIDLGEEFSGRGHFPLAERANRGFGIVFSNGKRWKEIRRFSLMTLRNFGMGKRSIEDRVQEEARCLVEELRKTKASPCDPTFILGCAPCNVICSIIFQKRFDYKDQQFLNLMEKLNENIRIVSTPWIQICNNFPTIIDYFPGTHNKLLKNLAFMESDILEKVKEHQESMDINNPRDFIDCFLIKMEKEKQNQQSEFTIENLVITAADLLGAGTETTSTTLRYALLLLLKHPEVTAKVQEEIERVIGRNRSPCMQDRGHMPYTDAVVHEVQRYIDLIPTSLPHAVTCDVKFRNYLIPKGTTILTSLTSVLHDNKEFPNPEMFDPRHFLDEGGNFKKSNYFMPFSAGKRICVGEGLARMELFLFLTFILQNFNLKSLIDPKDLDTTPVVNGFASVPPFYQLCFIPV", "assay": "Inhibition of CYP2C19 (unknown origin) after 4 hrs", "format": "ADME"}, "[21]": {"system": "Mus musculus", "assay": "Toxicity in mouse assessed as effect on behavioral activity at 10 to 30 mg/kg, po by Irwin test", "format": "organism-based", "set-up": "dose 10-30 mg/kg, route oral", "details": "in vivo", "how_it_was_run": "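Irwin exploratory general behaviour study in male mice; single oral doses of 0, 10 and 30 mg/kg; behavioural, neurologic and autonomic effects observed.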"}, "[22]": {"system": "Mus musculus", "assay": "Plasma clearance in OF1 mouse at 2 mg/kg, iv", "format": "ADME, organism-based", "set-up": "dose 2 mg/kg, route intravenous", "details": "in vivo", "how_it_was_run": "as §2"}, "[23]": {"assay": "Toxicity in guinea pig heart assessed as decrease in ventricular contraction at 10 uM relative to control", "format": "tissue-based, Cavia porcellus, Cardiac ventricle"}}}
{"smiles": "Cc1cc(N2CC[C@H](N3CCC[C@@H]3C)C2)ccc1NC(=O)c1c(C)noc1C", "values": [{"measurement": "AUC(0-inf)", "setting": "[1]", "value": 1200, "unit": "ng·h/mL"}, {"measurement": "IC50", "setting": "[2]", "value": 44, "unit": "µM"}, {"measurement": "metabolised", "setting": "[3]", "value": 35, "unit": "%"}, {"measurement": "Vd", "setting": "[4]", "value": 1.7, "unit": "L/kg"}, {"measurement": "CLH", "setting": "[5]", "value": 0.04, "unit": "mL/h"}, {"measurement": "IC50", "setting": "[6]", "value": 37, "unit": "µM"}, {"measurement": "metabolised at 4 h, 100 ng/ml", "setting": "[7]", "value": "< 5", "unit": "%"}, {"measurement": "Cmax", "setting": "[8]", "value": 599, "unit": "ng/mL"}, {"measurement": "half-life", "setting": "[9]", "value": 108, "unit": "min"}, {"measurement": "Tmax", "setting": "[10]", "value": 30, "unit": "min"}, {"measurement": "inhibition at 30 µM", "setting": "[11]", "value": 33, "unit": "%"}, {"measurement": "MTD", "setting": "[12]", "value": 30, "unit": "mg/kg"}, {"measurement": "IC50", "setting": "[13]", "value": "> 100", "unit": "µM"}, {"measurement": "metabolised", "setting": "[14]", "value": "< 5", "unit": "%"}, {"measurement": "Activity", "setting": "[15]", "value": "Non-toxic"}, {"measurement": "metabolised", "setting": "[16]", "value": "< 5", "unit": "%"}, {"measurement": "Activity", "setting": "[17]", "value": "Non-toxic"}, {"measurement": "half-life", "setting": "[18]", "value": 564, "unit": "min"}, {"measurement": "AUC(0-inf)", "setting": "[19]", "value": 3100, "unit": "ng·h/mL"}, {"measurement": "IC50", "setting": "[20]", "value": "> 100", "unit": "µM"}, {"measurement": "Activity", "setting": "[21]", "value": "Non-toxic"}, {"measurement": "clearance", "setting": "[22]", "value": 3, "unit": "L/h/kg"}, {"measurement": "inhibition at 10 µM", "setting": "[23]", "value": 23, "unit": "%"}]}
